Data: ChEMBL document CHEMBL1152630, “Synthesis and evaluation of benzo[b]thiophene derivatives as inhibitors of alkaline phosphatases” (Bioorg Med Chem, 2009)

How the values were obtained:
[1] = molecular target: Intestinal-type alkaline phosphatase (Bos taurus) (UniProt P19111); assay: Inhibition of bovine intestinal alkaline phosphatase assessed as residual enzyme activity at 0.1 mM in presence of 1% DMSO at pH 10.4 at 37 degC relative to untreated control
In short: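 Screening in 25 mM piperazine, 25 mM glycylglycine, 5 mM MgCl2, 5 µM ZnCl2, pH 10.4, 37 °C. BIAP (0.1–0.3 µg/mL) preincubated 10 min with 0.1 mM compound (final DMSO 1% v/v), no substrate. Reaction started with 0.05 mM pNPP; read at 420 nm (ε 18.6 cm⁻¹ mM⁻¹). Activity given relative to inhibitor-free control; sample-to-sample error 5%.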

Sus scrofa = organism: Sus scrofa; assay: Inhibition of porcine kidney tissue non-specific alkaline phosphatase assessed as residual enzyme activity at 0.4 mM in presence of 4% DMSO at pH 10.4 at 37 degC relative to untreated control

Sequence of Intestinal-type alkaline phosphatase (Bos taurus) (P19111 20-506 limits assumed): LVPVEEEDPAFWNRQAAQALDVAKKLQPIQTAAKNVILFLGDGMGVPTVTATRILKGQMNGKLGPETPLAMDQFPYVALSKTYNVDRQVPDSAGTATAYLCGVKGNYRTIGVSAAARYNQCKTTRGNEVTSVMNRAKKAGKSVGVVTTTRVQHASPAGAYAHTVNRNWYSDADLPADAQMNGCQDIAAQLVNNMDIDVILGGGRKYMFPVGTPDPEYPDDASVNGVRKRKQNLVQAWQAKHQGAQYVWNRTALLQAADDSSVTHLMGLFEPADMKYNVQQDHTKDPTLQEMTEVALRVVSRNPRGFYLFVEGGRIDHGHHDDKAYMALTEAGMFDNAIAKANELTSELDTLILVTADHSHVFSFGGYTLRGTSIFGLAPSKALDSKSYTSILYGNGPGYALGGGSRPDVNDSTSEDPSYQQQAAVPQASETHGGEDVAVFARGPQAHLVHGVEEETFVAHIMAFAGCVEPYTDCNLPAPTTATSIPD

SMILES | Activity [1] [%] | Activity (Sus scrofa) [%]
COc1ccc(-c2sc3ccccc3c2N2CCCCC2)cc1 | 106 | 91
COc1ccc(Oc2csc3ccccc23)cc1 | 96 | 82
COc1ccc(-c2sc3ccccc3c2C(=O)c2cc(OC)c(OC)c(OC)c2)c([N+](=O)[O-])c1 | 124 | 92
[O-][s+]1cc(N2CCOCC2)c2ccccc21 (stereo unspecified) | 97 | 111
FC(F)(F)COc1cc2ccccc2s1 | 116 | 100
COc1c(-c2cnc3ccccc3c2)sc2ccccc12 | 64 | 86
CN(C)c1cccc(-c2sc3ccccc3c2CN)c1 | 134 | 84
COc1cc(Oc2c[s+]([O-])c3ccccc23)cc(OC)c1OC (stereo unspecified) | 127 | 101
Oc1ccccc1N1CCN(c2csc3ccccc23)CC1 | 49 | 109
N#Cc1c(-c2ccc3ccccc3c2)sc2ccccc12 | 18 | 99
COc1ccc(-c2sc3ccccc3c2CN)c(OC)c1OC | 142 | 94
Cc1ccc(-c2cc3ccccc3s2)c([N+](=O)[O-])c1 | 127 | 97
Cc1ccccc1-c1sc2ccccc2c1C#N | 5 | 85
FC(F)(F)COc1sc2ccccc2c1-c1cccnc1 | 102 | 97
[O-][s+]1cc(Oc2ccc(Cl)cc2)c2ccccc21 (stereo unspecified) | 122 | 103
COC(=O)C(Cc1c(-c2ccc(C#N)cc2)sc2ccccc12)NCc1ccccc1 (stereo unspecified) | 115 | –
Clc1cccc(-c2cc3ccccc3s2)c1 | 95 | 96
N#Cc1c(-c2ccc(C(F)(F)F)cc2)sc2ccccc12 | 96 | 97
COc1ccc(-c2sc3ccccc3c2CN)c(N)c1 | 103 | 103
COc1ccc(-c2sc3ccccc3c2OC)cc1 | 78 | 97
N#Cc1ccccc1-c1sc2ccccc2c1N1CCOCC1 | 107 | 93
O=Cc1c(-c2ccc(Cl)cc2)sc2ccccc12 | 9 | –
N#Cc1c(-c2cccnc2)sc2ccccc12 | 106 | –

SMILES | Activity [1] [%] | Activity (Sus scrofa) [%]
FC(F)(F)Cc1c(-c2cccnc2)sc2ccccc12 | 122 | 84
N#Cc1cc2ccccc2s1 | 103 | 105
COc1c(-c2ccccc2C)sc2ccccc12 | 73 | 96
COc1ccc(C(=O)c2c(-c3ccccc3[N+](=O)[O-])sc3ccccc23)cc1 | 107 | 101
CC(C)(C)c1ccc(Oc2csc3ccccc23)cc1 | 113 | 100
COc1ccc(-c2sc3ccccc3c2C#N)cc1 | 94 | –
c1ccc(-c2cc3ccccc3s2)nc1 | 119 | 94
N#Cc1ccccc1-c1sc2ccccc2c1C#N | 90 | –
COc1c(-c2ccc3ccccc3c2)sc2ccccc12 | 102 | –
N#Cc1sc2ccccc2c1-c1cccnc1 | 120 | –
O=Cc1c(-c2cnc3ccccc3c2)sc2ccccc12 | 110 | –
N#Cc1c(-c2ccccc2)sc2ccccc12 | 76 | –
COc1cccc(-c2sc3ccccc3c2C#N)c1 | 97 | –
O=Cc1ccc(Oc2csc3ccccc23)cc1 | 9 | –
N#Cc1c(-c2cccc(Cl)c2)sc2ccccc12 | 115 | –
COC(=O)C(Cc1c(-c2ccc(C(F)(F)F)cc2)sc2ccccc12)NCc1ccccc1 (stereo unspecified) | 63 | –
N#Cc1c(-c2ccccn2)sc2ccccc12 | 94 | –
N#Cc1sc2ccccc2c1-c1ccc(C(F)(F)F)cc1 | 115 | –
N#Cc1c(-c2ccc(Cl)cc2)sc2ccccc12 | 69 | –
COc1ccc(-c2csc3ccccc23)cc1 | 100 | –
N#Cc1c(-c2cnc3ccccc3c2)sc2ccccc12 | 95 | –
COC(=O)/C(=C\c1c(-c2ccc(C#N)cc2)sc2ccccc12)NCc1ccccc1 | 108 | –
